Measured values: ChEMBL document CHEMBL4765413, “Discovery of novel anti-angiogenesis agents. Part 11: Development of PROTACs based on active molecules with potency of promoting vascular normalization” (Eur J Med Chem, 2020)

Assays:
[1] = tested on: HEK293; assay: Cytotoxicity against HEK293 cells measured after 24 hrs by MTT assay; assay type: cell-based; settings: human, hek293, 24 h
[2] = tested on: EA.hy 926; assay: Antiangiogenic activity in human EA.hy 926 cells measured after 24 hrs by MTT assay; settings: EA.hy 926, 24 h
[3] = target: Vascular endothelial growth factor receptor 2 (Homo sapiens, UniProt P35968); assay: Inhibition of recombinant human N-terminal GST-tagged VEGFR2 (789 to end residues) expressed in baculovirus infected Sf9 insect cells using Poly (4:1 Glu, Tyr) as substrate incubated for 1 hr by ADP-Glo luminescent assay
[4] = tested on: EA.hy 926; assay: Induction of apoptosis in human EA.hy 926 cells assessed as necrotic cells at 0.1 uM measured after 72 hrs by Annexin V-FITC/propidium iodide staining based flow cytometry (reference value: 2.65%); assay type: functional
[5] = tested on: EA.hy 926; assay: Induction of apoptosis in human EA.hy 926 cells assessed as early apoptotic cells at 40 uM measured after 72 hrs by Annexin V-FITC/propidium iodide staining based flow cytometry (reference value: 3.4%); assay type: functional
[6] = tested on: EA.hy 926; assay: Induction of apoptosis in human EA.hy 926 cells assessed as early apoptotic cells at 0.1 uM measured after 72 hrs by Annexin V-FITC/propidium iodide staining based flow cytometry (reference value: 3.4%); assay type: functional
[7] = tested on: EA.hy 926; assay: Cell cycle arrest in human EA.hy 926 cells assessed as accumulation at G1 phase at 1 uM measured after 72 hrs by propidium iodide staining based flow cytometry (reference value: 59.78%); assay type: functional
[8] = tested on: EA.hy 926; assay: Induction of apoptosis in human EA.hy 926 cells measured after 72 hrs by Annexin V-FITC/propidium iodide staining based flow cytometry; assay type: functional, cell-based
[9] = tested on: EA.hy 926; assay: Induction of apoptosis in human EA.hy 926 cells assessed as necrotic cells at 20 uM measured after 72 hrs by Annexin V-FITC/propidium iodide staining based flow cytometry (reference value: 2.65%); assay type: functional
[10] = tested on: EA.hy 926; assay: Induction of apoptosis in human EA.hy 926 cells assessed as early apoptotic cells at 10 uM measured after 72 hrs by Annexin V-FITC/propidium iodide staining based flow cytometry (reference value: 3.4%); assay type: functional
[11] = tested on: EA.hy 926; assay: Cell cycle arrest in human EA.hy 926 cells assessed as accumulation at S phase at 20 uM measured after 72 hrs by propidium iodide staining based flow cytometry (reference value: 14.39%); assay type: functional
[12] = tested on: EA.hy 926; assay: Induction of apoptosis in human EA.hy 926 cells assessed as late apoptotic cells at 0.1 uM measured after 72 hrs by Annexin V-FITC/propidium iodide staining based flow cytometry (reference value: 5.34%)
[13] = tested on: EA.hy 926; assay: Induction of apoptosis in human EA.hy 926 cells assessed as necrotic cells at 1 uM measured after 72 hrs by Annexin V-FITC/propidium iodide staining based flow cytometry (reference value: 2.65%); assay type: functional
[14] = tested on: EA.hy 926; assay: Cell cycle arrest in human EA.hy 926 cells assessed as accumulation at G1 phase at 0.1 uM measured after 72 hrs by propidium iodide staining based flow cytometry (reference value: 59.78%); assay type: functional
[15] = tested on: EA.hy 926; assay: Cell cycle arrest in human EA.hy 926 cells assessed as accumulation at S phase at 1 uM measured after 72 hrs by propidium iodide staining based flow cytometry (reference value: 14.39%); assay type: functional
[16] = tested on: EA.hy 926; assay: Induction of apoptosis in human EA.hy 926 cells assessed as late apoptotic cells at 1 uM measured after 72 hrs by Annexin V-FITC/propidium iodide staining based flow cytometry (reference value: 5.34%)
[17] = tested on: EA.hy 926; assay: Cell cycle arrest in human EA.hy 926 cells assessed as accumulation at G2 phase at 20 uM measured after 72 hrs by propidium iodide staining based flow cytometry (reference value: 25.83%); assay type: functional
[18] = tested on: EA.hy 926; assay: Cell cycle arrest in human EA.hy 926 cells assessed as accumulation at G2 phase at 10 uM measured after 72 hrs by propidium iodide staining based flow cytometry (reference value: 25.83%); assay type: functional
[19] = tested on: EA.hy 926; assay: Induction of apoptosis in human EA.hy 926 cells assessed as viable cells at 0.1 uM measured after 72 hrs by Annexin V-FITC/propidium iodide staining based flow cytometry (reference value: 88.6%); assay type: functional; settings: read-out: Activity
[20] = tested on: EA.hy 926; assay: Cell cycle arrest in human EA.hy 926 cells assessed as accumulation at S phase at 10 uM measured after 72 hrs by propidium iodide staining based flow cytometry (reference value: 14.39%); assay type: functional
[21] = tested on: EA.hy 926; assay: Induction of apoptosis in human EA.hy 926 cells assessed as late apoptotic cells at 40 uM measured after 72 hrs by Annexin V-FITC/propidium iodide staining based flow cytometry (reference value: 5.34%)
[22] = tested on: EA.hy 926; assay: Cell cycle arrest in human EA.hy 926 cells assessed as accumulation at G1 phase at 20 uM measured after 72 hrs by propidium iodide staining based flow cytometry (reference value: 59.78%); assay type: functional
[23] = tested on: EA.hy 926; assay: Induction of apoptosis in human EA.hy 926 cells assessed as necrotic cells at 40 uM measured after 72 hrs by Annexin V-FITC/propidium iodide staining based flow cytometry (reference value: 2.65%); assay type: functional
[24] = tested on: EA.hy 926; assay: Cell cycle arrest in human EA.hy 926 cells assessed as accumulation at G2 phase at 1 uM measured after 72 hrs by propidium iodide staining based flow cytometry (reference value: 25.83%); assay type: functional
[25] = tested on: EA.hy 926; assay: Induction of apoptosis in human EA.hy 926 cells assessed as late apoptotic cells at 20 uM measured after 72 hrs by Annexin V-FITC/propidium iodide staining based flow cytometry (reference value: 5.34%)
[26] = tested on: EA.hy 926; assay: Cell cycle arrest in human EA.hy 926 cells assessed as accumulation at S phase at 0.1 uM measured after 72 hrs by propidium iodide staining based flow cytometry (reference value: 14.39%); assay type: functional
[27] = tested on: EA.hy 926; assay: Cell cycle arrest in human EA.hy 926 cells assessed as accumulation at G2 phase at 40 uM measured after 72 hrs by propidium iodide staining based flow cytometry (reference value: 25.83%); assay type: functional
[28] = tested on: EA.hy 926; assay: Induction of apoptosis in human EA.hy 926 cells assessed as viable cells at 20 uM measured after 72 hrs by Annexin V-FITC/propidium iodide staining based flow cytometry (reference value: 88.6%); assay type: functional; settings: read-out: Activity
[29] = tested on: EA.hy 926; assay: Induction of apoptosis in human EA.hy 926 cells assessed as viable cells at 10 uM measured after 72 hrs by Annexin V-FITC/propidium iodide staining based flow cytometry (reference value: 88.6%); assay type: functional; settings: read-out: Activity
[30] = tested on: EA.hy 926; assay: Induction of apoptosis in human EA.hy 926 cells assessed as early apoptotic cells at 1 uM measured after 72 hrs by Annexin V-FITC/propidium iodide staining based flow cytometry (reference value: 3.4%); assay type: functional
[31] = tested on: EA.hy 926; assay: Induction of apoptosis in human EA.hy 926 cells assessed as viable cells at 1 uM measured after 72 hrs by Annexin V-FITC/propidium iodide staining based flow cytometry (reference value: 88.6%); assay type: functional; settings: read-out: Activity
[32] = target: T1, von Hippel-Lindau disease tumor suppressor/Vascular endothelial growth factor receptor 2 (Homo sapiens) (UniProt P35968+P40337); assay: Protac activity at VHL/VEGFR2 in human EA.hy 926 cells assessed as induction of VEGFR2 degradation measured after 24 to 72 hrs by Western blot analysis; assay type: cell-based; settings: time 24-72 hrs
Outline: (§1)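 EA.hy926 cells were exposed to DMSO vehicle or test compound, then lysed in SDS sample buffer and normalized by BCA protein assay. Equal protein amounts were run on SDS-PAGE and transferred to PVDF. Membranes were blocked in 5% milk/TBS-Tween and probed with anti-VEGFR-2 (1:500), with GAPDH (1:10000) as loading control. Detection used HRP secondary and ECL, with densitometric quantification.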

[33] = tested on: EA.hy 926; assay: Cell cycle arrest in human EA.hy 926 cells assessed as accumulation at G1 phase at 40 uM measured after 72 hrs by propidium iodide staining based flow cytometry (reference value: 59.78%); assay type: functional
[34] = tested on: EA.hy 926; assay: Cell cycle arrest in human EA.hy 926 cells assessed as accumulation at G2 phase at 0.1 uM measured after 72 hrs by propidium iodide staining based flow cytometry (reference value: 25.83%); assay type: functional
[35] = tested on: EA.hy 926; assay: Induction of apoptosis in human EA.hy 926 cells assessed as late apoptotic cells at 10 uM measured after 72 hrs by Annexin V-FITC/propidium iodide staining based flow cytometry (reference value: 5.34%)
[36] = tested on: EA.hy 926; assay: Cell cycle arrest in human EA.hy 926 cells assessed as accumulation at G1 phase at 10 uM measured after 72 hrs by propidium iodide staining based flow cytometry (reference value: 59.78%); assay type: functional
[37] = tested on: EA.hy 926; assay: Induction of apoptosis in human EA.hy 926 cells assessed as necrotic cells at 10 uM measured after 72 hrs by Annexin V-FITC/propidium iodide staining based flow cytometry (reference value: 2.65%); assay type: functional
[38] = tested on: EA.hy 926; assay: Induction of apoptosis in human EA.hy 926 cells assessed as early apoptotic cells at 20 uM measured after 72 hrs by Annexin V-FITC/propidium iodide staining based flow cytometry (reference value: 3.4%); assay type: functional
[39] = tested on: EA.hy 926; assay: Cell cycle arrest in human EA.hy 926 cells assessed as accumulation at S phase at 40 uM measured after 72 hrs by propidium iodide staining based flow cytometry (reference value: 14.39%); assay type: functional
[40] = target: T1, von Hippel-Lindau disease tumor suppressor/Vascular endothelial growth factor receptor 2 (Homo sapiens); assay: Protac activity at VHL/VEGFR2 in human EA.hy 926 cells assessed as induction of VEGFR2 degradation at 40 uM measured after 24 to 48 hrs by Western blot analysis relative to control; assay type: cell-based; settings: time 24-48 hrs; outline: as §1
[41] = tested on: EA.hy 926; assay: Induction of apoptosis in human EA.hy 926 cells assessed as viable cells at 40 uM measured after 72 hrs by Annexin V-FITC/propidium iodide staining based flow cytometry (reference value: 88.6%); assay type: functional; settings: read-out: Activity

Sequence of Vascular endothelial growth factor receptor 2 (P35968 whole entry): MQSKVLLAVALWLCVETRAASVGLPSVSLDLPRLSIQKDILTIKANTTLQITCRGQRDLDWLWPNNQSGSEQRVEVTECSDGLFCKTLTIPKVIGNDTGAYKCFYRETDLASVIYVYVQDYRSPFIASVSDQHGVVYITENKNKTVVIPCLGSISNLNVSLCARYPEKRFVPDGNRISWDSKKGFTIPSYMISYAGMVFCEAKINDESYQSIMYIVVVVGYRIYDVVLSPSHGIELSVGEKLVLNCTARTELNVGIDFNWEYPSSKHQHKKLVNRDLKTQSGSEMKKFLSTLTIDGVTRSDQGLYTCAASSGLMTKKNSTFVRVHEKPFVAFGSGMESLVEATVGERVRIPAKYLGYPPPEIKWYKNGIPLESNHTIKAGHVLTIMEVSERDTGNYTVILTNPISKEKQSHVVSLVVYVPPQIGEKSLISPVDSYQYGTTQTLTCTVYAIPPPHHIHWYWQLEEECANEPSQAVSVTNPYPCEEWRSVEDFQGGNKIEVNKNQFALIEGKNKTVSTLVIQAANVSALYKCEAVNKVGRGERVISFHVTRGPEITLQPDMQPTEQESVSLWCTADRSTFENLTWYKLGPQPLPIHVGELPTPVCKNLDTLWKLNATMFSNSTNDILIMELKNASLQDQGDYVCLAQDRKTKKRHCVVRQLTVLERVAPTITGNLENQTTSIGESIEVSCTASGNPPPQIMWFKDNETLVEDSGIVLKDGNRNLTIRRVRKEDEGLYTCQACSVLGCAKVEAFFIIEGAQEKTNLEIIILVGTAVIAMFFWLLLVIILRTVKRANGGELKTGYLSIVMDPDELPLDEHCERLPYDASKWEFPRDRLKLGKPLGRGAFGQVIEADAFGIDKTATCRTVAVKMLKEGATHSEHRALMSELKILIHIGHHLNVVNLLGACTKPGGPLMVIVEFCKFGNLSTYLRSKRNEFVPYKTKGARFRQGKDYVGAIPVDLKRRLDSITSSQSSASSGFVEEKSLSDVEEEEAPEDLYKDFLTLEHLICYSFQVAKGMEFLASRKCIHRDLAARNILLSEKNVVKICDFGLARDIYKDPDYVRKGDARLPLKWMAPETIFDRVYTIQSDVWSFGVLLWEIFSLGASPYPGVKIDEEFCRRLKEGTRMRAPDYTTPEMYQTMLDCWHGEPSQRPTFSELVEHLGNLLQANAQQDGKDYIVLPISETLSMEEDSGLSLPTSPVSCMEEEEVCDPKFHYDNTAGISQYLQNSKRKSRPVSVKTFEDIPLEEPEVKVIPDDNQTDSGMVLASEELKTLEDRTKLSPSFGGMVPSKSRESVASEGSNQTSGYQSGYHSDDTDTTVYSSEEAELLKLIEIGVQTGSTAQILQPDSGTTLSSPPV
T1 sequence (P35968 20-1356 limits assumed): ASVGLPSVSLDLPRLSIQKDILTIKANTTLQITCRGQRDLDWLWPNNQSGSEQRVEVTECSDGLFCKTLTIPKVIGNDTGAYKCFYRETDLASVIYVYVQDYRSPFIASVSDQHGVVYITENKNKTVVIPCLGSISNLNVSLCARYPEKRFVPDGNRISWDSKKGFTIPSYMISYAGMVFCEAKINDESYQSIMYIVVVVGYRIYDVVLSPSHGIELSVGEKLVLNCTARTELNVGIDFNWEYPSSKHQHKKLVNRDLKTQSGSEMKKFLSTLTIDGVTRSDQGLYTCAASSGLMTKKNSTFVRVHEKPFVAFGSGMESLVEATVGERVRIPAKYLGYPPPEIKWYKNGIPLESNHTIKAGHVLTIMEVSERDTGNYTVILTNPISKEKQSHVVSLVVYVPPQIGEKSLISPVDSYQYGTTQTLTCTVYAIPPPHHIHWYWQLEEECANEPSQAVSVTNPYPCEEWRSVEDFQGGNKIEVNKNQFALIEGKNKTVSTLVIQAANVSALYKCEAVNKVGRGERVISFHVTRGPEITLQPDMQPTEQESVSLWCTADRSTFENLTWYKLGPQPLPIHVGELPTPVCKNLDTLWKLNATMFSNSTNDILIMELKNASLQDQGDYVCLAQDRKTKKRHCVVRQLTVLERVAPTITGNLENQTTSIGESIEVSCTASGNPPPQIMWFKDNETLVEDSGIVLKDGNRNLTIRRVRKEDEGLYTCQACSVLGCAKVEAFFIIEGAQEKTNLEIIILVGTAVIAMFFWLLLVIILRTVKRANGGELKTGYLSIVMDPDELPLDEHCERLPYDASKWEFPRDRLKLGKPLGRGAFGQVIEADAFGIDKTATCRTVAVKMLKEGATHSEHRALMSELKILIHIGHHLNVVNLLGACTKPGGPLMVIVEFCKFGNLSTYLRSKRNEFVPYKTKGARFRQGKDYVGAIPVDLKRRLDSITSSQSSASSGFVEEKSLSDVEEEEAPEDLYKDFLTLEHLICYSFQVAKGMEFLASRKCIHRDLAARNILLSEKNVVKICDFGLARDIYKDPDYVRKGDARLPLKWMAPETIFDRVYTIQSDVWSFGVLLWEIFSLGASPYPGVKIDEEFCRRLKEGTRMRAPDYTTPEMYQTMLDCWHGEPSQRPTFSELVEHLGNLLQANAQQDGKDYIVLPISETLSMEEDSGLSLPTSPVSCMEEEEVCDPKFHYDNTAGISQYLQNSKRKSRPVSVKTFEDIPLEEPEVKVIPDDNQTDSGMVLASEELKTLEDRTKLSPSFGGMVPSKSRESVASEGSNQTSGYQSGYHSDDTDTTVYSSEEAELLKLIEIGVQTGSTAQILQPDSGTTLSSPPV
T1 sequence (P40337 whole entry partner): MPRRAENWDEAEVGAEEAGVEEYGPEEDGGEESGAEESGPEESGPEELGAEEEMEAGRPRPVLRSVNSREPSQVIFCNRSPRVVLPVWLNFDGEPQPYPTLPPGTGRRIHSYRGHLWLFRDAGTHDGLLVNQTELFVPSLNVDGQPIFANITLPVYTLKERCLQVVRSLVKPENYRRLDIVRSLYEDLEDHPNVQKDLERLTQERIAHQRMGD

## Cc1ccc(F)c(NC(=O)Nc2ccc(-c3cccc4c3c(N)nn4C(=O)CCCCCC(=O)N[C@H](C(=O)N3C[C@H](O)C[C@H]3C(=O)NCc3ccc(-c4scnc4C)cc3)C(C)(C)C)cc2)c1
[1]
  Activity: Non-Toxic
[2]
  IC50: 133 µM
[3]
  IC50: > 1000 nM

## Cc1ccc(F)c(NC(=O)Nc2ccc(-c3cccc4[nH]nc(N)c34)cc2)c1 [LINIFANIB]
[2]
  IC50: 2.48 µM

## Cc1ccc(F)c(NC(=O)Nc2ccc(-c3cccc4c3c(N)nn4C(=O)CCCCCCCCCCCCCCC(=O)N[C@H](C(=O)N3C[C@H](O)C[C@H]3C(=O)NCc3ccc(-c4scnc4C)cc3)C(C)(C)C)cc2)c1
[1]
  Activity: Non-Toxic
[3]
  IC50: 80.4 nM

## Cc1ccc(F)c(NC(=O)Nc2ccc(-c3cccc4c3c(N)nn4C(=O)CCCCCCCCCCC(=O)N[C@H](C(=O)N3C[C@H](O)C[C@H]3C(=O)NCc3ccc(-c4scnc4C)cc3)C(C)(C)C)cc2)c1
[4]
  Activity: 2.16%
[5]
  Activity: 26.4%
[6]
  Activity: 4.21%
[7]
  Activity: 59.22%
[8]
  Activity: Dose-dependent effect
[9]
  Activity: 1.72%
[10]
  Activity: 12.1%
[11]
  Activity: 34.38%
[12]
  late apoptotic cells %: 6.94%
[13]
  Activity: 4.12%
[14]
  Activity: 58.89%
[15]
  Activity: 14.99%
[16]
  late apoptotic cells %: 8.32%
[17]
  Activity: 24.92%
[18]
  Activity: 24.49%
[19]
  viability at 0.1 µM: 86.7%
[20]
  Activity: 15.36%
[21]
  late apoptotic cells %: 64.2%
[1]
  Activity: Non-Toxic
[22]
  Activity: 40.7%
[23]
  Activity: 0.59%
[24]
  Activity: 25.79%
[25]
  late apoptotic cells %: 48.7%
[26]
  Activity: 17.63%
[27]
  Activity: 30.4%
[28]
  viability at 20 µM: 31.5%
[29]
  viability at 10 µM: 70.2%
[30]
  Activity: 5.96%
[31]
  viability at 1 µM: 81.6%
[2]
  IC50: 38.6 µM
[32]
  Activity: Dose-dependent effect
[33]
  Activity: 25.98%
[34]
  Activity: 23.48%
[35]
  late apoptotic cells %: 15.6%
[36]
  Activity: 60.14%
[3]
  IC50: 209 nM
[37]
  Activity: 2.15%
[38]
  Activity: 18.2%
[39]
  Activity: 43.62%
[40]
  Activity: 60%
[41]
  viability at 40 µM: 8.82%
